pIC50: −log10 of the molar value. The source made the active and inactive calls.
Key:
[1] = tested on: Rattus norvegicus; assay: Antiinflammatory activity in Wistar rat assessed as inhibition of carrageenan-induced paw edema volume at 300 umol/kg, po administered 1 hrs prior to carrageenan challenge measured after 3 hrs; assay type: functional; set-up: scale not given: the % may be the effect or the level left
Summary of the method: (§1)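 Fasted Wistar rats of both sexes (150–200 g), given compound orally as a suspension in 5% arabic gum in saline. One hour later, 1% carrageenan (1 mg/paw) injected subplantar into one hind paw, saline into the other. Volumes measured by glass plethysmometer at 3 h. Edema taken as the carrageenan-minus-saline paw difference, expressed as % inhibition vs vehicle. n = 8–10.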

[2] = tested on: Rattus norvegicus; assay: Antiinflammatory activity in po dosed Wistar rat assessed as inhibition of carrageenan-induced paw edema volume administered 1 hrs prior to carrageenan challenge measured after 3 hrs; assay type: functional; summary of the method: as §1
[3] = tested on: Mus musculus; assay: Antinociceptive activity against formalin-induced pain in mouse assessed as inhibition of paw licking response during inflammatory phase at 300 umol/kg, po measured 15 to 30 mins after formalin injection; assay type: functional; set-up: scale not given: the % may be the effect or the level left
Summary of the method: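 Mice received 20 µL of 2.5% formalin subplantar in the hind paw. The inflammatory (second) phase was recorded 15–30 min after injection.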

[4] = tested on: Rattus norvegicus; assay: Antihyperalgesic activity in Wistar rat assessed as inhibition of carrageenan-induced thermal hyperalgesia at 300 umol/kg, po by hotplate test; assay type: functional, organism-based
Summary of the method: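 Fasted Wistar rats of both sexes (150–200 g), dosed orally with 300 µmol/kg as a suspension in 5% arabic gum in saline (vehicle controls). Carrageenan 1% (1 mg/paw) injected subplantar 1 h later. Hot plate held at 51 °C, cut-off 20 s. Left hind paw withdrawal latency read at 0, 30, 60, 120, 180 and 240 min post-challenge. Hyperalgesia taken as the latency drop from time 0. n = 8 per group.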

[5] = tested on: Rattus norvegicus; assay: Antiinflammatory activity against arachidonic acid-induced ear edema in Wistar rat; assay type: functional, organism-based
[6] = tested on: Mus musculus; assay: Antinociceptive activity in mouse assessed as inhibition of acetic acid-induced constrictions at 300 umol/kg, po; assay type: functional; set-up: scale not given: the % may be the effect or the level left
[7] = target: Prostaglandin G/H synthase 1 (Homo sapiens, UniProt P23219); assay: Inhibition of COX1 in human whole blood assessed as TXB2 production by enzyme immunoassay; assay type: tissue-based
[8] = target: T1, Prostaglandin G/H synthase 2 (Homo sapiens, UniProt P35354); assay: Inhibition of COX2 in LPS-stimulated human whole blood assessed as TXB2 production by enzyme immunoassay; assay type: tissue-based
T1 sequence (P35354 whole entry): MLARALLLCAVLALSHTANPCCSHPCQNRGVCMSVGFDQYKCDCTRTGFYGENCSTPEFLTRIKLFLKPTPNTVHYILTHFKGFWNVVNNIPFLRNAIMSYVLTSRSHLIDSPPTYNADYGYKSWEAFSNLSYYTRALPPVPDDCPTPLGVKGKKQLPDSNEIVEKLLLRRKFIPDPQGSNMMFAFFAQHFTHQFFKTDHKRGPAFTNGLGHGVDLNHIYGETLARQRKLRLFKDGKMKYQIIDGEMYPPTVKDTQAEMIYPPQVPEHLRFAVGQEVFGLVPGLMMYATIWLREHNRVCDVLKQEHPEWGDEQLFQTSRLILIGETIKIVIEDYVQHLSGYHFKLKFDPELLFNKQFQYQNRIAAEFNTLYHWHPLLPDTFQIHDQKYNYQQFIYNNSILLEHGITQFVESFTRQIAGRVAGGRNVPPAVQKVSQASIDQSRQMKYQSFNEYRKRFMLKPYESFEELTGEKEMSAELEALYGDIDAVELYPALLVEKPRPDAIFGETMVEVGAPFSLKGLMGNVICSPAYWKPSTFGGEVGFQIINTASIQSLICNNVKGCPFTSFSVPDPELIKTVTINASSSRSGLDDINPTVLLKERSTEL

Chain of Prostaglandin G/H synthase 1 (P23219 whole entry): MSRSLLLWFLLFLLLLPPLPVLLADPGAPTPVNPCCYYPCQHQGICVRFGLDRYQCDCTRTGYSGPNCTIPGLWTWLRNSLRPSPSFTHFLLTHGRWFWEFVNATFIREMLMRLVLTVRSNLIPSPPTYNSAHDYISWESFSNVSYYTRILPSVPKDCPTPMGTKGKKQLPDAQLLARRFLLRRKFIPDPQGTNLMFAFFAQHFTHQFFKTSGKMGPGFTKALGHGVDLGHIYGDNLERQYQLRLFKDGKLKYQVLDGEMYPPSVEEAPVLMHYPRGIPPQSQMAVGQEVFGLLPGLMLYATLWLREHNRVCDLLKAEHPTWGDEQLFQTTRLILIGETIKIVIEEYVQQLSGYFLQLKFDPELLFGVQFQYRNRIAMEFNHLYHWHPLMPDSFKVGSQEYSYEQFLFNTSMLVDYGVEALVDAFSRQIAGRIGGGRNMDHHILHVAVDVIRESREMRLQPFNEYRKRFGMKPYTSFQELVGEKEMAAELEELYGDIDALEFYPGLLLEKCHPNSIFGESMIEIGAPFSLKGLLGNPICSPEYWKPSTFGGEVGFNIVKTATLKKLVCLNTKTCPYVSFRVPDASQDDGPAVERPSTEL

Compound | Activity [1] | Activity [3] | also measured
O=C(N/N=C/c1cccs1)c1ccc2c(c1)OCO2 | 29.7% |  | 
CS(=O)(=O)Nc1cc2c(cc1C(=O)N/N=C/c1cccs1)OCO2 | 36% |  | 
CS(=O)(=O)Nc1cc2c(cc1C(=O)N/N=C/c1ccccc1)OCO2 | 59.6% | 48.7% | ED50 [2]: 97.8 µmol/kg; Activity [4]: Active; Activity [5]: Active; Activity [6]: 70%; pIC50 [7]: 5.39; pIC50 [8]: 4.99
CS(=O)(=O)Nc1cc2c(cc1C(=O)N/N=C/c1ccco1)OCO2 | 37.9% |  | 
CS(=O)(=O)Nc1ccc([N+](=O)[O-])cc1Oc1ccccc1 [NIMESULIDE] | 57.5% | 58.5% | 

— ChEMBL document CHEMBL1143373, “Novel 6-methanesulfonamide-3,4-methylenedioxyphenyl-N-acylhydrazones: orally effective anti-inflammatory drug candidates” (Bioorg Med Chem, 2009)
